# Compounds with a hit are over-represented: about 1.2% of the library has one in this group of screens.
# MsrA act = activators of bovine methionine sulfoxide reductase A; activation, % at 10.6 µM; 360,000 compounds, 0.3% hits; purified bovine MsrA, absorbance read-out; AID 602163; in the data active means activation above about 7.5%;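 further: 0% = vehicle and 100% = reference activator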
# proCasp3 act = activates human procaspase-3 | P42574 | recombinant procaspase-3 D3A, Ac-DEVD-pNA absorbance 405 nm | activation, % at 8.5 µM | 330,000 compounds, 0.11% hits;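 active means activation above the mean of all tested compounds plus 3 SD, cut at about 21% in these data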;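 further: 0% = DMSO alone and 100% = DMSO wells spiked with extra 5 µM PC-3 D3A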
# Target sequence (P42574 whole entry D9A/D28A/D175A): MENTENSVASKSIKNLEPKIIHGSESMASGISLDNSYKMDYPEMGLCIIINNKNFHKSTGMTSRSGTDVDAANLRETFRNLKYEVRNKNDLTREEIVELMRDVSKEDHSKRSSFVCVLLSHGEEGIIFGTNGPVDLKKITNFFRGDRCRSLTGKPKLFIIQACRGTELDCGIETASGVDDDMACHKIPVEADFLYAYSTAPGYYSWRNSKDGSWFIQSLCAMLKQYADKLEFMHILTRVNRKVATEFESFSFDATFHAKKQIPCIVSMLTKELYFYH
#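 material = Procaspase-3 D3A mutant | probe or stimulus = Ac-DEVD-pNA | compound = single dose, 8.5 µM nominal compound, 0.8% DMSO | timing = 1 h preincubation, 2 h reaction | measured by = 405 nm absorbance of p-nitroaniline, reads at 0 and 120 min | benchmarks = DMSO-only low control, 5 µM PC-3 D3A high control | repeats = singlicate, each compound tested once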
# procasp7 counter = activates human procaspase-7, counter-screen for procaspase-3 activators; activation, % at 8.5 µM; recombinant procaspase-7, Ac-DEVD-pNA absorbance 405 nm; D23A/D198A/D206A triple mutant, cannot self-cleave; scale: DMSO 0, 5 µM enzyme 100; 330,000 compounds, 0.093% hits; P55210;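 active means percent activation above the screen-wide mean plus 3 SD, cut at about 25% in these data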
# Target sequence (P55210 whole entry D23A/D198A/D206A): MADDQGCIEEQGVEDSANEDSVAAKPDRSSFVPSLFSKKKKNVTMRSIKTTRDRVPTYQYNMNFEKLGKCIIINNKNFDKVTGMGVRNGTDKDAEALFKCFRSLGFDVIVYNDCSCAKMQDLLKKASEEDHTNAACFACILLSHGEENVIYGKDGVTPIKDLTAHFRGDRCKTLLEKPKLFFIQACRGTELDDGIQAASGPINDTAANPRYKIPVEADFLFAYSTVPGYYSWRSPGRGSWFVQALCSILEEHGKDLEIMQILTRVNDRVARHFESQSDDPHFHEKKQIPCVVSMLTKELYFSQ
#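 Material: Procaspase-7 triple mutant (PC-7 D3A) | Quantity: 2 µM procaspase-7 mutant as dispensed | Reagent: DEVD-pNA substrate | Times: 1 h preincubation, 2 h reaction | Technique: 405 nm absorbance of p-nitroaniline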
# MsrA inh = inhibitors of bovine MsrA | inhibition, % at 15.5 µM | purified bovine MsrA, absorbance read-out | 360,000 compounds, 0.75% hits; in the data active means inhibition above about 4.5%;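 further: 0% = vehicle wells with enzyme and 100% = reference inhibitor wells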
# A1 inh = inhibitors of the anti-apoptotic protein A1, read as caspase activation. caspase activation, % (test concentration not listed). 330,000 compounds, 0.066% hits. MEF A1-2A-BIM cells, Caspase-Glo 3/7 luminescence, 3 h; percent of clofoctol response, vehicle zero;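 active means over half of replicate activation scores above 10%, or exactly half above 10 with the replicate mean above 10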
# MsrA act confirm = confirmation of bovine methionine sulfoxide reductase A activators. shares compounds with MsrA act. purified bovine MsrA, absorbance read-out. activation, % at 10.6 µM. 1,000 compounds, 12% hits. AID 602270; in the data active means activation above about 4%;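 further: enzyme coupled to thioredoxin and thioredoxin reductase with NADPH; 0% = vehicle wells and 100% = reference activator wells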
# * marks the source's active call; other numbers are inactive results; . = not tested or not shown.
SMILES,MsrA act,proCasp3 act,procasp7 counter,MsrA inh,A1 inh,MsrA act confirm
COc1ccccc1CCn1cnc(-c2ccc(F)cc2)c1CC(C)C,.,.,.,1,.,.
COc1cc(/C=N/Nc2nncn2N)ccc1OCc1c(C)no[n+]1[O-],6,-11,-29,1,0,.
Cc1cc2oc(=O)cc(CN3CCN(C/C=C/c4ccccc4)CC3)c2cc1O,1,-8,7,0,2,.
NS(=O)(=O)c1ccc(NC(=O)COC(=O)c2ccc([N+](=O)[O-])s2)cc1,28*,-2,2,2,0,12*
Cc1cc(N2CCN(C(=O)OC(C)(C)C)C[C@@H]2C)ccc1N1CCN(Cc2ccccc2)[C@H](C)C1,.,.,.,0,.,.
Cc1cc(C)c(NC(=O)COC(=O)c2ccc([N+](=O)[O-])s2)c(C)c1,-4,2,8,0,1,.
OC(c1ccco1)c1nc(-c2ccc(F)c(Cl)c2)cs1 (configuration not stated),-1,.,.,-1,.,.
C/C(N)=C(/C#N)C(=O)COC(=O)c1ccccc1C(=O)c1ccc(C)cc1,8.6*,-3,3,1,2,1
CCOC(=O)C(=CNc1ccc(S(N)(=O)=O)cc1)C(=O)OCC,-6,2,-3,4,0,.
Cc1ccc(NC(=S)NCCCN2CCOCC2)cc1C,-3,-4,12,-1,0,.
O=C(NC(=S)NNC(=O)[C@H]1C[C@@H]1c1ccccc1)c1ccc(F)cc1,-6,2,-11,0,0,.
O=C(CSc1n[nH]c(=O)[nH]c1=O)N/N=C/c1ccccc1O,1,2,-5,0,1,.
Cc1cc(OCC(=O)OCC(=O)N(C)C2CCS(=O)(=O)C2)ccc1Cl (configuration not stated),-1,.,.,1,.,.
C[C@H]1[C@H](c2ccccc2)Oc2cccc(NCCc3ccccc3)c2S(=O)(=O)N1Cc1cccc(Cl)c1,.,.,.,0,.,.
CCc1nnc(N/N=C/c2c(Cl)cccc2Cl)n1N,5,-6,-27,0,1,.
CCC(=O)Nc1ccc(C(=O)Nc2cccnc2)cc1,15*,-11,-11,-1,0,-1
COc1ccc(OCCOc2ccc(S(=O)(=O)N3CCCC3)cc2C(N)=O)cc1,2,-2,4,0,1,.
Nc1c(OS(=O)(=O)c2ccccc2)cccc1OS(=O)(=O)c1ccccc1,-11,.,.,2,.,.
CCCN1CCCCC(NC(=O)c2ccccc2C)C1=O (configuration not stated),.,.,.,0,.,.
CCCC(=O)NC1=C(Cl)C(=O)c2ccccc2C1=O,9.2*,.,.,1,.,1
O=C(N1CCOCC1)N1CCN(C(=O)N(c2ccccc2)c2ccccc2)CC1,7.9*,-4,9,2,1,-2
COc1ccc(/C=C/C(=O)N2CCN(c3ccccc3)CC2)cc1S(=O)(=O)N1CCOCC1,8.8*,-2,14,2,0,2
COc1cc(C(C)=O)ccc1OCC(O)CNCC1(N2CCCCC2)CCCCC1 (configuration not stated),19*,-8,-8,1,0,0
Cc1cccc(OC(=O)n2c(=S)oc3cc(Cl)ccc32)c1,9.8*,-1,-3,0,0,1
COC(=O)C1=C(C)N(C)C(=NCc2ccc3c(c2)OCO3)NC1c1cccc(F)c1 (configuration not stated),.,.,.,1,.,.
SMILES,MsrA act,proCasp3 act,procasp7 counter,MsrA inh,A1 inh,MsrA act confirm
O=C(NCc1cccnc1)C(=O)NCC1OCCN1S(=O)(=O)c1ccc(F)cc1 (configuration not stated),8.4*,7,-4,-1,-1,1
S=c1nc(-c2cccc(Br)c2)[nH][nH]1,9.8*,-4,-18,1,-1,6.1*
CCCCCCCCN1C(=O)[C@@H](CC(=O)NCCCOC)C[C@@]2(C(=O)OC)C1=C[C@H](C1CCCC1)O[C@@H]2C,.,.,.,0,.,.
O=c1c2cc([N+](=O)[O-])ccc2sn1-c1ccccc1,9.8*,.,.,3,.,7.5*
COc1ccc(CNC(=O)[C@@H](Cc2ccccc2)NC(=O)[C@H]2O[C@@H](n3ccc(=O)[nH]c3=O)[C@H](O)[C@@H]2O)cc1,.,.,.,-1,.,.
CCc1cccc(NC(=O)COC(=O)CSc2ccc(C)cc2)c1,-6,.,.,-1,.,.
Cn1c(=O)c2c(nc(NCCCO)n2Cc2cccc(C(F)(F)F)c2)n(C)c1=O,8.3*,-3,6,1,0,0
OCCNCCSc1ccc(Cl)cc1,9.3*,-1,-9,-1,0,0
CCOC(=O)c1c(C)[nH]c(C(=O)N/N=C/c2ccc(Br)cc2)c1C,-2,6,-5,2,2,.
CC1CC(=O)C2=C(C1)Nc1ccccc1N(C(=O)COc1ccccc1)C2c1ccco1 (configuration not stated),-8,0,9,3,0,.
CCn1c(=O)cc(OCC(=O)O)c2ccccc21,14*,-1,10,-2,1,-1
Cc1ccc(-c2csc3n[nH]c(=S)n23)cc1,12*,-23,-35,-1,1,2
Cc1ccccc1CSc1nc2ccccc2c(=O)n1C,-2,-2,-6,0,2,.
CCNC1=C(Cl)C(=O)c2ccccc2C1=O,12*,-4,-7,0,1,4.0*
COC(=O)Cc1c([C@H](C)[C@@H](OC)c2ccccc2Br)nnn1Cc1ccccc1,.,.,.,0,.,.
Cc1ccc(C(=O)OCC(=O)NC2CCCCC2)cc1S(=O)(=O)N1CCCCC1,8.4*,-5,-6,0,.,-2
Cc1cc(C#N)c(C)n1-c1cc(C(F)(F)F)ccc1N1CCOCC1,8.6*,1,5,-1,0,0
C[C@H]1[C@@H]2C[C@@]3(O[C@H](c4ccc(C(F)(F)F)cc4)N=C3C[C@@H]1c1ccccc1)N(Cc1ccncc1)C2=O,.,.,.,0,.,.
CC(=O)N1C[C@@H](CO)[C@@H](N(C)C(=O)/C=C/c2ccccc2)C[C@H]1c1ccccc1,.,.,.,2,.,.
C=CCn1c(N)c(C(=O)NCc2cccnc2)sc1=S,8.8*,1,-7,4,0,0
C/C(=N/Nc1ccccc1C(=O)O)c1cccs1,16*,-3,-1,4,-1,-3
O=C(COC(=O)c1cncc(Br)c1)NC12CC3CC(CC(C3)C1)C2,9.3*,9,7,0,-2,-1
COc1ccc(CC(=O)N2CCCc3ccccc32)cc1,-5,2,-7,0,2,.

# Screening results as filed in PubChem.
